TRPC4 block – inhibitors of mouse TRPC4 channel. AID 2247. 300,000 tested, 0.39% active. HEK293 TRPC4beta/mu-opioid, DAMGO-evoked Fluo4 calcium flux; hits give low values. B-score at 10 µM. Q9QUQ5;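 active = B-score over 3 SD under the library average, no early fluorescence shift, positive overall ratio signal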
Target sequence (Q9QUQ5 whole entry, looked up): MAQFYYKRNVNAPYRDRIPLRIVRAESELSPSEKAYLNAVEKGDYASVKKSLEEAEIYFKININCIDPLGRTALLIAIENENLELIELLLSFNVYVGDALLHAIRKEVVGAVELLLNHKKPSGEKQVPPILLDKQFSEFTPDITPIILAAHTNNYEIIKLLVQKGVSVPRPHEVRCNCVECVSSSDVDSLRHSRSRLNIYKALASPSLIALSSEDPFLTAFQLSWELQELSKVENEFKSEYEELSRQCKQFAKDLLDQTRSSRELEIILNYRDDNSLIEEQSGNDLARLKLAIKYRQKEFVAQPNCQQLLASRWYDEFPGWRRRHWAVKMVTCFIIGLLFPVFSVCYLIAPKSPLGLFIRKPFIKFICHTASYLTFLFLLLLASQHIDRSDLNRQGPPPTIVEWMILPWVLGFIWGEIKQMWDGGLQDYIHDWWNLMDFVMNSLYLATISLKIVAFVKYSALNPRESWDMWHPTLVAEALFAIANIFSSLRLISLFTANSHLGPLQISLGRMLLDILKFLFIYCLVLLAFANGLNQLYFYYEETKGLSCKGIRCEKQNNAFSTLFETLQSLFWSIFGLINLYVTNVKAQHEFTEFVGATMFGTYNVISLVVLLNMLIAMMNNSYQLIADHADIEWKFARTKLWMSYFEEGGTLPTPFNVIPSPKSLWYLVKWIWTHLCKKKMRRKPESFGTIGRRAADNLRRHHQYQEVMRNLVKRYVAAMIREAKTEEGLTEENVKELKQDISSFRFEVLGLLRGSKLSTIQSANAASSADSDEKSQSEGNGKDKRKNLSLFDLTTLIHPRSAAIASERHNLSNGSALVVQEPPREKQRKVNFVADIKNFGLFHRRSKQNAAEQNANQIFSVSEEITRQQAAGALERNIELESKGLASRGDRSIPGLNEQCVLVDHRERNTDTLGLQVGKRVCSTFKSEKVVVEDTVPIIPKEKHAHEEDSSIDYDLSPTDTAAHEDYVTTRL
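Material: HEK293 cells with stable TRPC4beta plus mu-opioid receptor expression; probe or stimulus: DAMGO in two steps, submaximal then maximal; technique: Fluo4 calcium fluorescence by kinetic imaging, 5 s 1 Hz baseline; measure: integrated fluorescence ratio relative to baseline, converted to per-well B score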
TRPC4 potent – allosterically enhances the mouse TRPC4 cation channel; 310,000 tested, 0.42% active; B-score at 10 µM; AID 2227; Q9QUQ5; HEK293 TRPC4beta/mu-opioid, DAMGO EC20, Fluo-4 Ca2+ flux; hits give high values;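 active = B-score of calcium response area above 5 SD of library B-scores, with initial fluorescence ratio within 5 SD of library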
TRPC4 act – activators of mouse TRPC4 channel. Q9QUQ5. 310,000 tested, 0.49% active. HEK293 TRPC4beta/mu-opioid, Fluo4 calcium fluorescence; hits give high values. B-score at 10 µM;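 active = B-score above 5 SD of library B-scores, and initial fluorescence ratio not above library mean plus 5 SD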;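 note: positive B-score marks a calcium rise read as TRPC4 activation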
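Assay system – TRPC4beta and mu-opioid receptor HEK293 stable cells · Measured by – Fluo4 fluorescence, kinetic · Schedule – dye loading 45 min room temperature, 110 s kinetic read · Read-out – B-scored integrated calcium fluorescence ratio · Controls – buffer and maximal DAMGO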
TRPC6 inhibitor – blocks the mouse TRPC6 cation channel; Q61143; HEK293-TRPC6, membrane potential dye, ACh-evoked depolarization; hits give low values; B-score at 10 µM; 310,000 tested, 1.1% active; AID 2553;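 active = B-score under library mean minus 3 SD, initial fluorescence not abnormally high, positive integrated signal ratio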;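 note: B-score derived from integrated fluorescence ratio over the kinetic read; more negative B-score means stronger inhibition of depolarization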
TRPC6 act – mouse TRPC6 channel activation | 310,000 tested, 0.13% active | B-score at 10 µM | Q61143 | HEK293-TRPC6 membrane potential dye fluorescence; hits give high values;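 active = B-score of the integrated fluorescence ratio above library mean plus 3 SD, and starting fluorescence ratio within library mean plus 5 SD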;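 note: higher score means more depolarization so channel activation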
TRPC4 sel inh 2 – second check of whether TRPC6 inhibitors also affect mouse TRPC4; 920 tested, 42% active; inhibition, % at 10 µM; HEK293 TRPC4/MOR, membrane potential dye fluorescence; channel activated by saturating DAMGO dose; shares compounds with TRPC6 inhibitor;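 active = compounds whose fluorescence signal differed from control wells by over 3 SD, either direction, in both duplicate plates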
TRPC4 spec – selectivity of TRPC6 inhibitors: effect on mouse TRPC4; 920 tested, 61% active; activity change, negative = inhibition, % at 10 µM; HEK293 TRPC4/mu-opioid, membrane potential fluorescence; shares compounds with TRPC6 inhibitor;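 active = rise or fall in signal beyond 3 SD of buffer-only wells in both replicate plates, either sign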;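 note: integrated kinetic ratio of fluorescence range over baseline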
HEK293 MPD ctr 2-1 – second counter-screen for TRPC6 inhibitors: parental HEK293 cells; AID 2779; 920 tested, 31% active; shares compounds with TRPC6 inhibitor; parental HEK293 membrane potential dye fluorescence; maximal acetylcholine challenge after compound addition; signal change vs control, % at 10 µM;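 active = membrane potential signal moving either way by over 3 SD of the maximum-effect control, in both duplicate plates, meaning non-specific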
HEK293 MPD ctr-1 – parental HEK293 nonspecific activity of TRPC6 inhibitors | parental HEK293 membrane potential dye fluorescence | 920 tested, 60% active | shares compounds with TRPC6 inhibitor | membrane potential signal change, % at 10 µM;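 active = membrane potential signal shifting up or down by more than 3 SD of buffer-only wells, on both duplicate plates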
HEK293 MPD ctr-2 – checks TRPC6 modulator effects in parental HEK293 cells; shares compounds with TRPC6 inhibitor; membrane potential dye fluorescence; membrane potential signal change, % at 10 µM; 2,400 tested, 51% active;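 active = membrane potential signal moves up or down beyond 5 SD from buffer-only wells, on both duplicate plates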
HEK293 MPD ctr 2-2 – parental HEK293 nonspecific activity of TRPC6 modulators, second screen | shares compounds with TRPC6 inhibitor | membrane potential dye fluorescence; after compound, maximal acetylcholine stimulation | inhibition, % at 10 µM | 2,400 tested, 14% active | AID 488926;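 active = membrane potential signal drops by more than 5 SD from the mean control signal, in both duplicate plates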
TRPC4 ctr mod – mouse TRPC4 off-target activity of TRPC6 modulators; shares compounds with TRPC6 inhibitor; HEK293 TRPC4/mu-opioid, membrane potential fluorescence; percent change from control (negative = decrease, positive = increase), % at 10 µM; 2,400 tested, 69% active; AID 488927;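 active = membrane potential signal moved up or down beyond 5 SD of buffer control wells, in both duplicate plates, actives on both sides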
TRPC4 ctr inh 2 – second selectivity test of TRPC6 modulators against mouse TRPC4. shares compounds with TRPC6 inhibitor. HEK293 TRPC4/mu-opioid, membrane potential dye fluorescence; stimulated with maximal-effect DAMGO. inhibition, % at 10 µM. 2,400 tested, 55% active. AID 488928;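 active = drop in membrane potential signal beyond 5 SD of the control wells in both duplicate plates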;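 note: TRPC4 counter screen for TRPC6 hits run under conditions tuned for TRPC6 not TRPC4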
TRPC6 block conf – mouse TRPC6 inhibitor confirmation | HEK293-TRPC6, membrane potential dye, ACh-evoked depolarization | 3,300 tested, 43% active | inhibition, % at 10 µM | AID 488960 | shares compounds with TRPC6 inhibitor;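 active = fluorescence ratio falls more than 5 SD below the full-stimulation control mean, in both duplicate runs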;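 note: integrated fluorescence ratio of peak minus minimum over baseline after agonist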
TRPC6 act confirm – mouse TRPC6 activator confirmation. shares compounds with TRPC6 inhibitor. HEK293-TRPC6 membrane potential dye fluorescence, FDSS. activation, % at 10 µM. 2,800 tested, 11% active. AID 488961;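 active = ratio signal rise beyond 5 SD above unstimulated control wells' mean, seen in both duplicate runs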
Numbers stand for hits; n = inactive; x = not tested or not shown. Most compounds without a hit are left out; they make up all but 2.3% or so of the library.

SMILES | TRPC4 block | TRPC4 potent | TRPC4 act | TRPC6 inhibitor | TRPC6 act | HEK293 MPD ctr-2 | HEK293 MPD ctr 2-2 | TRPC4 ctr mod | TRPC4 ctr inh 2 | TRPC6 block conf | TRPC6 act confirm | others
COc1ccc(OC)c2c(C)cc(N3CCCCCC3)nc12 | -5 | n | n | -6.6 | n | x | x | x | x | n | n | TRPC4 sel inh 2=74%;TRPC4 spec=-22%;HEK293 MPD ctr 2-1=n;HEK293 MPD ctr-1=-419%
Cn1nnnc1SCC(=O)Nc1cc(S(=O)(=O)N2CCCC2)ccc1Cl | n | n | n | n | n | x | x | x | x | x | x
CCc1ccc(OCC(=O)Nc2cccc3c2CCCC3)cc1 | n | n | n | -5 | n | n | n | n | n | n | n
CCCCN(CCCC)CCCNC(=O)C12CN(Cc3ccccc3)CC1C(c1cccc([N+](=O)[O-])c1)=NO2 (configuration not stated) | n | n | n | -7.54 | n | x | x | x | x | n | n | TRPC4 sel inh 2=60.5%;TRPC4 spec=n;HEK293 MPD ctr 2-1=n;HEK293 MPD ctr-1=n
COc1cccc(CN2CCNC(=O)C2CC(=O)N(C)C2CCCCC2)c1OC (configuration not stated) | n | n | n | n | n | x | x | x | x | x | x
CCC1Cc2c(nc(N)c3c(N)nc(N4CCCCC4)c(C#N)c23)O1 (configuration not stated) | n | n | n | n | n | x | x | x | x | x | x
Cc1nc(N)nc(N)c1CCCc1ccc(Cl)c(Cl)c1 | n | n | n | -5.74 | n | n | n | n | 50.5% | 40.5% | n
COc1cc(NC(=O)c2cccc3c2C(=O)N(C2CCCCC2)C3)cc(OC)c1OC | n | n | n | n | n | x | x | x | x | x | x
CCOc1cc(/C=C2/C(=O)ON=C2C)cc(Br)c1O | n | n | n | n | n | x | x | x | x | x | x
CCN(CC)C(=O)CSc1nc2c(sc(=S)n2-c2ccccc2)c(=O)n1-c1ccc(OC)c(OC)c1 | n | n | n | n | n | x | x | x | x | x | x
Cc1cc(C)c2nc(N3CCC(C(=O)NCc4cccnc4)CC3)sc2c1 | n | n | n | -5.3 | n | n | n | n | n | n | n
CC(OC(=O)Cc1ccc(Br)cc1)C(=O)NC1CCCCC1C (configuration not stated) | n | n | n | n | n | x | x | x | x | x | x
O=C(NC(=S)NNC(=O)c1cccs1)c1ccco1 | n | n | n | n | n | x | x | x | x | x | x
COc1ccc(OC)c2c(C)cc(N3CCN(C(=O)c4ccc(F)cc4)CC3)nc12 | n | n | n | -5.7 | n | -244% | n | -44% | 42% | n | n
COc1ccc(C(=O)C2CCCN(Cc3c(O)cccc3OC)C2)cc1OC (configuration not stated) | n | n | n | n | n | x | x | x | x | x | x
Cc1nc2c(C)cccc2c2c1COC2 | n | n | n | -9.1 | n | x | x | x | x | 61% | n | TRPC4 sel inh 2=n;TRPC4 spec=-30%;HEK293 MPD ctr 2-1=36%;HEK293 MPD ctr-1=-434%
COc1ccc(S(=O)(=O)Nc2cccc(N(C)S(C)(=O)=O)c2)cc1Br | n | n | n | n | n | x | x | x | x | x | x
Nc1nc(Cl)cc(N2CCC(c3cc(-c4ccc(Cl)cc4)n[nH]3)CC2)n1 | n | n | n | n | n | x | x | x | x | x | x
CCOC(=O)C1=C(c2ccccc2)NC(=O)NC1c1ccc(O)c(OCC)c1 (configuration not stated) | n | n | n | n | n | x | x | x | x | x | x
CCOC(=O)c1ccc2[nH]cc(C(C)=O)c(=O)c2c1 | n | n | n | -7.47 | n | x | x | x | x | n | n | TRPC4 sel inh 2=n;TRPC4 spec=-25.6%;HEK293 MPD ctr 2-1=n;HEK293 MPD ctr-1=-422.5%
CCOC(=O)c1c(S(=O)(=O)NCC(=O)NCc2ccc(C)cc2)c(C)n(C)c1C | n | n | n | n | n | x | x | x | x | x | x
COCCNC(=O)c1ccc(CS(=O)(=O)c2ccc(OC)cc2)o1 | n | n | n | n | n | x | x | x | x | x | x
CN1CCN(/N=C/c2ccc(N(C)c3ccccc3)cc2)CC1 | n | n | n | -7.1 | n | n | n | -12% | 56% | 63% | n
CC1CCN(C2=C(NS(=O)(=O)c3ccc(Cl)cc3)C(=O)c3ccccc3C2=O)CC1 | n | n | n | -6.49 | n | n | n | -10.5% | 51.5% | n | n
COC(=O)c1cc(CSC(=N)N)ccc1OCCC(C)C | n | n | n | n | n | x | x | x | x | x | x
SMILES | TRPC4 block | TRPC4 potent | TRPC4 act | TRPC6 inhibitor | TRPC6 act | HEK293 MPD ctr-2 | HEK293 MPD ctr 2-2 | TRPC4 ctr mod | TRPC4 ctr inh 2 | TRPC6 block conf | TRPC6 act confirm | others
CCN(CC)CCN(C(=O)Cn1nnc(-c2ccc(C)o2)n1)C(C(=O)NC1CCCC1)c1ccc(F)cc1 (configuration not stated) | n | n | n | n | 30 | 343% | n | 68% | 44% | n | 192%
O=C(C[n+]1cc2ccccc2c2ccccc21)c1ccccc1 | -7 | n | 49 | -9.85 | n | x | x | x | x | n | n | TRPC4 sel inh 2=33.0%;TRPC4 spec=0.9%;HEK293 MPD ctr 2-1=n;HEK293 MPD ctr-1=-486.0%
Cc1ccc(Sc2c([N+](=O)[O-])c(C)nn2C)cc1 | n | n | n | -8.3 | n | x | x | x | x | 85% | n | TRPC4 sel inh 2=n;TRPC4 spec=n;HEK293 MPD ctr 2-1=-4.0%;HEK293 MPD ctr-1=n
COc1cc2c(cc1OC)-c1c(OC)c(OC)cc3ccnc(c13)C2=O | n | n | n | -7.86 | n | x | x | x | x | 53.8% | n | TRPC4 sel inh 2=63.0%;TRPC4 spec=-26.2%;HEK293 MPD ctr 2-1=-58.0%;HEK293 MPD ctr-1=-425.5%
CNCCOc1ccccc1-c1ccccc1 | n | n | n | n | n | x | x | x | x | x | x
Cc1[nH]n(-c2ccccc2)c(=O)c1N=Nc1c(O)cc(S(=O)(=O)N(C)C)c2ccccc12 | n | n | n | -8.9 | n | -135% | 80% | -34% | 86% | 81% | n
COc1ccc(NS(=O)(=O)c2ccc(NS(=O)(=O)c3cccs3)cc2)cc1 | n | n | n | n | n | x | x | x | x | x | x
O=C(CSc1c2c(nc3ccc(Cl)cc13)CCCC2)NCCCN1CCOCC1 | n | n | n | -11 | n | x | x | x | x | n | n | TRPC4 sel inh 2=n;TRPC4 spec=n;HEK293 MPD ctr 2-1=34%;HEK293 MPD ctr-1=n
CC(C)(Oc1ccc(Cl)cc1)C(=O)NNC(=O)c1ccc(Br)o1 | n | n | n | n | n | x | x | x | x | x | x

Compound activity as filed in PubChem BioAssay.
